In brackets after ≈: the same amount, converted by molar mass.
Columns and labels:
Klebsiella pneumoniae [1] = assay: Antimicrobial activity against Klebsiella pneumoniae after 24 hrs by agar diffusion technique; assay type: functional; conditions: for MIC: Klebsiella pneumoniae, 24 h
Procedure, shortened: (§1)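 Agar cup diffusion on Mueller-Hinton agar seeded from 10⁶ CFU/mL suspensions, with 10 mm cups in a 3–4 mm layer. Compounds were in DMF (10 mg/mL stock) at several concentrations. Plates were incubated at 37 °C and zones measured after 24 h. MIC was taken as the intercept of the plot of log concentration against inhibition zone diameter.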

Klebsiella pneumoniae [2] = assay: Antimicrobial activity against Klebsiella pneumoniae at 128 ug/ml after 24 hrs by agar diffusion technique; assay type: functional; conditions: read-out: DIZ
Procedure, shortened: (§2)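 Strains came from a university microbiology department. Inocula were 10⁶ CFU/mL. Mueller-Hinton agar was seeded with culture, poured 3–4 mm thick, and 10 mm cups were bored. Compounds were dissolved in DMF (10 mg/mL stock), diluted, and the solution was placed in the cups. Plates were incubated at 37 °C overnight. Inhibition zone diameter (mm) was read at 24 h.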

Pseudomonas aeruginosa [3] = assay: Antimicrobial activity against Pseudomonas aeruginosa at 64 ug/ml after 24 hrs by agar diffusion technique; assay type: functional; conditions: read-out: DIZ; procedure, shortened: as §2
Pseudomonas aeruginosa [4] = assay: Antimicrobial activity against Pseudomonas aeruginosa at 4 ug/ml after 24 hrs by agar diffusion technique; assay type: functional; conditions: read-out: DIZ; procedure, shortened: as §2
Escherichia coli [5] = assay: Antimicrobial activity against Escherichia coli at 16 ug/ml after 24 hrs by agar diffusion technique; assay type: functional; conditions: read-out: DIZ; procedure, shortened: as §2
Pseudomonas aeruginosa [6] = assay: Antimicrobial activity against Pseudomonas aeruginosa at 512 ug/ml after 24 hrs by agar diffusion technique; assay type: functional; conditions: read-out: DIZ; procedure, shortened: as §2
Klebsiella pneumoniae [7] = assay: Antimicrobial activity against Klebsiella pneumoniae at 64 ug/ml after 24 hrs by agar diffusion technique; assay type: functional; conditions: read-out: DIZ; procedure, shortened: as §2
Klebsiella pneumoniae [8] = assay: Antimicrobial activity against Klebsiella pneumoniae at 4 ug/ml after 24 hrs by agar diffusion technique; assay type: functional; conditions: read-out: DIZ; procedure, shortened: as §2
Pseudomonas aeruginosa [9] = assay: Antimicrobial activity against Pseudomonas aeruginosa after 24 hrs by agar diffusion technique; assay type: functional; conditions: for MIC: Pseudomonas aeruginosa, 24 h; procedure, shortened: as §1
Escherichia coli [10] = assay: Antimicrobial activity against Escherichia coli at 512 ug/ml after 24 hrs by agar diffusion technique; assay type: functional; conditions: read-out: DIZ; procedure, shortened: as §2
Escherichia coli [11] = assay: Antimicrobial activity against Escherichia coli at 64 ug/ml after 24 hrs by agar diffusion technique; assay type: functional; conditions: read-out: DIZ; procedure, shortened: as §2
[12] = Octanol-phosphate buffer partition coefficient, log D at pH 7.4 by spectrophotometry; assay type: physicochemical
Procedure, shortened: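 Shake-flask method. A 0.2 mg/mL stock was diluted into pH 7.4 phosphate buffer and mixed with an equal volume of n-octanol, phases mutually presaturated and protected from light. Samples were vortexed 3 min, then shaken 5 h at 25 °C. Both phases were assayed by UV at 270–280 nm. D is the molar concentration ratio, octanol to aqueous.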

Staphylococcus aureus [13] = assay: Antimicrobial activity against Staphylococcus aureus after 24 hrs by agar diffusion technique; assay type: functional; conditions: for MIC: Staphylococcus aureus, 24 h; procedure, shortened: as §1
Escherichia coli [14] = assay: Antimicrobial activity against Escherichia coli after 24 hrs by agar diffusion technique; assay type: functional; conditions: for MIC: Escherichia coli, 24 h; procedure, shortened: as §1
Klebsiella pneumoniae [15] = assay: Antimicrobial activity against Klebsiella pneumoniae at 16 ug/ml after 24 hrs by agar diffusion technique; assay type: functional; conditions: read-out: DIZ; procedure, shortened: as §2
Escherichia coli [16] = assay: Antimicrobial activity against Escherichia coli at 4 ug/ml after 24 hrs by agar diffusion technique; assay type: functional; conditions: read-out: DIZ; procedure, shortened: as §2
Klebsiella pneumoniae [17] = assay: Antimicrobial activity against Klebsiella pneumoniae at 512 ug/ml after 24 hrs by agar diffusion technique; assay type: functional; conditions: read-out: DIZ; procedure, shortened: as §2
Pseudomonas aeruginosa [18] = assay: Antimicrobial activity against Pseudomonas aeruginosa at 16 ug/ml after 24 hrs by agar diffusion technique; assay type: functional; conditions: read-out: DIZ; procedure, shortened: as §2
Escherichia coli [19] = assay: Antimicrobial activity against Escherichia coli at 128 ug/ml after 24 hrs by agar diffusion technique; assay type: functional; conditions: read-out: DIZ; procedure, shortened: as §2
Pseudomonas aeruginosa [20] = assay: Antimicrobial activity against Pseudomonas aeruginosa at 128 ug/ml after 24 hrs by agar diffusion technique; assay type: functional; conditions: read-out: DIZ; procedure, shortened: as §2
Staphylococcus aureus [21] = assay: Antimicrobial activity against Staphylococcus aureus at 4 ug/ml after 24 hrs by agar diffusion technique; assay type: functional; conditions: read-out: DIZ; procedure, shortened: as §2
Staphylococcus aureus [22] = assay: Antimicrobial activity against Staphylococcus aureus at 128 ug/ml after 24 hrs by agar diffusion technique; assay type: functional; conditions: read-out: DIZ; procedure, shortened: as §2
Staphylococcus aureus [23] = assay: Antimicrobial activity against Staphylococcus aureus at 512 ug/ml after 24 hrs by agar diffusion technique; assay type: functional; conditions: read-out: DIZ; procedure, shortened: as §2
Staphylococcus aureus [24] = assay: Antimicrobial activity against Staphylococcus aureus at 64 ug/ml after 24 hrs by agar diffusion technique; assay type: functional; conditions: read-out: DIZ; procedure, shortened: as §2
Staphylococcus aureus [25] = assay: Antimicrobial activity against Staphylococcus aureus at 16 ug/ml after 24 hrs by agar diffusion technique; assay type: functional; conditions: read-out: DIZ; procedure, shortened: as §2

SMILES | MIC (Klebsiella pneumoniae [1]) [µg/mL] | MIC (Pseudomonas aeruginosa [9]) [µg/mL] | MIC (Staphylococcus aureus [13]) [µg/mL] | MIC (Escherichia coli [14]) [µg/mL] | logMIC (Klebsiella pneumoniae [1]) | zone of inhibition at 128 µg/mL (Klebsiella pneumoniae [2]) [mm] | zone of inhibition at 64 µg/mL (Pseudomonas aeruginosa [3]) [mm] | zone of inhibition at 4 µg/mL (Pseudomonas aeruginosa [4]) [mm] | zone of inhibition at 16 µg/mL (Escherichia coli [5]) [mm] | zone of inhibition at 512 µg/mL (Pseudomonas aeruginosa [6]) [mm] | zone of inhibition at 64 µg/mL (Klebsiella pneumoniae [7]) [mm] | zone of inhibition at 4 µg/mL (Klebsiella pneumoniae [8]) [mm] | logMIC (Pseudomonas aeruginosa [9]) | zone of inhibition at 512 µg/mL (Escherichia coli [10]) [mm] | zone of inhibition at 64 µg/mL (Escherichia coli [11]) [mm] | logMIC (Staphylococcus aureus [13]) | logMIC (Escherichia coli [14]) | zone of inhibition at 16 µg/mL (Klebsiella pneumoniae [15]) [mm] | zone of inhibition at 4 µg/mL (Escherichia coli [16]) [mm] | zone of inhibition at 512 µg/mL (Klebsiella pneumoniae [17]) [mm] | further results
CCn1cc(C(=O)O)c(=O)c2cc(F)c(N3CCN(c4nnc(-c5ccccc5)c(-c5ccccc5)n4)CC3)cc21 | > 512 | > 512 | 64 (≈ 116 µM) | > 512 | 2.71 | 0 | 0 | 0 | 0 | 0 | 0 | 0 | 2.71 | 0 | 0 | 1.81 | 2.71 | 0 | 0 | 0 | logD [12]: -0.072; zone of inhibition at 16 µg/mL (Pseudomonas aeruginosa [18]): 0 mm; zone of inhibition at 128 µg/mL (Escherichia coli [19]): 0 mm; zone of inhibition at 128 µg/mL (Pseudomonas aeruginosa [20]): 0 mm
CCn1cc(C(=O)O)c(=O)c2cc(F)c(N3CCN(C4CCCC4)CC3)cc21 | 13 (≈ 33.6 µM) | > 512 | 11 (≈ 28.4 µM) | 64 (≈ 165 µM) | 1.11 | 3 | 0 | 0 | 0 | 0 | 2 | 0 | 2.71 | 8 | 0 | 1.04 | 1.81 | 0 | 0 | 8 | zone of inhibition at 4 µg/mL (Staphylococcus aureus [21]): 0 mm; zone of inhibition at 128 µg/mL (Staphylococcus aureus [22]): 7 mm; zone of inhibition at 512 µg/mL (Staphylococcus aureus [23]): 15 mm; zone of inhibition at 64 µg/mL (Staphylococcus aureus [24]): 4 mm; zone of inhibition at 16 µg/mL (Staphylococcus aureus [25]): 0 mm; zone of inhibition at 16 µg/mL (Pseudomonas aeruginosa [18]): 0 mm; zone of inhibition at 128 µg/mL (Escherichia coli [19]): 3 mm; zone of inhibition at 128 µg/mL (Pseudomonas aeruginosa [20]): 0 mm
CCn1cc(C(=O)O)c(=O)c2cc(F)c(N3CCN(CN4C(=O)CCC4=O)CC3)cc21 | 128 (≈ 297 µM) | 5 (≈ 11.6 µM) | 4 (≈ 9.29 µM) | < 1 | 2.11 | 22 | 13 | 0 | 0 | 27 | 20 | 8 | 0.7 | 5 | 0 | 0.6 | 0 | 15 | 0 | 31 | zone of inhibition at 4 µg/mL (Staphylococcus aureus [21]): 0 mm; zone of inhibition at 128 µg/mL (Staphylococcus aureus [22]): 13 mm; zone of inhibition at 512 µg/mL (Staphylococcus aureus [23]): 22 mm; logD [12]: -0.8; zone of inhibition at 64 µg/mL (Staphylococcus aureus [24]): 12 mm; zone of inhibition at 16 µg/mL (Staphylococcus aureus [25]): 4 mm; zone of inhibition at 16 µg/mL (Pseudomonas aeruginosa [18]): 9 mm; zone of inhibition at 128 µg/mL (Escherichia coli [19]): 0 mm; zone of inhibition at 128 µg/mL (Pseudomonas aeruginosa [20]): 15 mm

The next lines start with results.

MIC (Klebsiella pneumoniae [1]) [µg/mL] | MIC (Pseudomonas aeruginosa [9]) [µg/mL] | MIC (Staphylococcus aureus [13]) [µg/mL] | MIC (Escherichia coli [14]) [µg/mL] | SMILES | logMIC (Klebsiella pneumoniae [1]) | zone of inhibition at 128 µg/mL (Klebsiella pneumoniae [2]) [mm] | zone of inhibition at 64 µg/mL (Pseudomonas aeruginosa [3]) [mm] | zone of inhibition at 4 µg/mL (Pseudomonas aeruginosa [4]) [mm] | zone of inhibition at 16 µg/mL (Escherichia coli [5]) [mm] | zone of inhibition at 512 µg/mL (Pseudomonas aeruginosa [6]) [mm] | zone of inhibition at 64 µg/mL (Klebsiella pneumoniae [7]) [mm] | zone of inhibition at 4 µg/mL (Klebsiella pneumoniae [8]) [mm] | logMIC (Pseudomonas aeruginosa [9]) | zone of inhibition at 512 µg/mL (Escherichia coli [10]) [mm] | zone of inhibition at 64 µg/mL (Escherichia coli [11]) [mm] | logMIC (Staphylococcus aureus [13]) | logMIC (Escherichia coli [14]) | zone of inhibition at 16 µg/mL (Klebsiella pneumoniae [15]) [mm] | zone of inhibition at 4 µg/mL (Escherichia coli [16]) [mm] | zone of inhibition at 512 µg/mL (Klebsiella pneumoniae [17]) [mm] | further results
64 (≈ 121 µM) | 128 (≈ 242 µM) | 128 (≈ 242 µM) | 128 (≈ 242 µM) | CCn1cc(C(=O)O)c(=O)c2cc(F)c(N3CCN(CN4C(=O)c5cccc6cccc(c56)C4=O)CC3)cc21 | 1.81 | 8 | 0 | 0 | 0 | 10 | 0 | 0 | 2.11 | 13 | 0 | 2.11 | 2.11 | 0 | 0 | 9 | zone of inhibition at 4 µg/mL (Staphylococcus aureus [21]): 0 mm; zone of inhibition at 128 µg/mL (Staphylococcus aureus [22]): 0 mm; zone of inhibition at 512 µg/mL (Staphylococcus aureus [23]): 15 mm; logD [12]: -0.9; zone of inhibition at 64 µg/mL (Staphylococcus aureus [24]): 0 mm; zone of inhibition at 16 µg/mL (Staphylococcus aureus [25]): 0 mm; zone of inhibition at 16 µg/mL (Pseudomonas aeruginosa [18]): 0 mm; zone of inhibition at 128 µg/mL (Escherichia coli [19]): 0 mm; zone of inhibition at 128 µg/mL (Pseudomonas aeruginosa [20]): 0 mm
9 (≈ 18.8 µM) | 64 (≈ 134 µM) | > 512 | 128 (≈ 268 µM) | CCn1cc(C(=O)O)c(=O)c2cc(F)c(N3CCN(CN4C(=O)c5ccccc5C4=O)CC3)cc21 | 0.95 | 8 | 0 | 0 | 0 | 12 | 4 | 0 | 1.81 | 9 | 0 | 2.71 | 2.11 | 0 | 0 | 10 | zone of inhibition at 4 µg/mL (Staphylococcus aureus [21]): 0 mm; zone of inhibition at 128 µg/mL (Staphylococcus aureus [22]): 0 mm; zone of inhibition at 512 µg/mL (Staphylococcus aureus [23]): 0 mm; zone of inhibition at 64 µg/mL (Staphylococcus aureus [24]): 0 mm; zone of inhibition at 16 µg/mL (Staphylococcus aureus [25]): 0 mm; zone of inhibition at 16 µg/mL (Pseudomonas aeruginosa [18]): 0 mm; zone of inhibition at 128 µg/mL (Escherichia coli [19]): 0 mm; zone of inhibition at 128 µg/mL (Pseudomonas aeruginosa [20]): 10 mm

Reference: ChEMBL document CHEMBL1137764, “Design, synthesis, antibacterial activity and physicochemical parameters of novel N-4-piperazinyl derivatives of norfloxacin” (Bioorg Med Chem, 2009)
